Source: ChEMBL document CHEMBL1151753, “New benzylureas as a novel series of potent, nonpeptidic vasopressin V2 receptor agonists” (J Med Chem, 2008)
Values after ≈ are worked out from the molar mass of the structure shown. Active and inactive are the calls of the source. No cut-off for these calls is given here.

Assays:
[1] = molecular target: T1, Vasopressin V2 receptor (Homo sapiens, UniProt P30518); experiment: Agonist activity at human vasopressin V2 receptor expressed in HEK293 cells assessed as increase in intracellular cAMP level by CRE-luciferase reporter gene assay; format: functional, cell-based
How it was run: (§1)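 HEK293 cells grown to 70-80% confluency, transiently transfected with receptor plus pGL4 CRE-Luc reporter, incubated 24 h at 37 °C/5% CO2, plated at 10000 cells/well, a further 24 h. Compounds in 0.5 log serial dilutions in duplicate, final DMSO 0.1%. Luciferase read by luminescence after 5 h at 37 °C, expressed as % of 100 nM AVP control. 4-parameter logistic fit gave EC50, reported as geometric mean ± SD.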

[2] = molecular target: Vasopressin V2 receptor (Rattus norvegicus, UniProt Q00788); experiment: Agonist activity at rat vasopressin V2 receptor expressed in HEK293 cells assessed as increase in intracellular cAMP level by CRE-luciferase reporter gene assay; format: functional, cell-based; how it was run: as §1
[3] = tested on: Rattus norvegicus; experiment: Antidiuretic effect in Long-Evans Brattleboro rat model assessed as inhibition of urine production at 1 mg/kg, po after 1 hr relative to control; format: functional
How it was run: (§2)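 Brattleboro rats (Long-Evans hooded strain lacking circulating AVP, diabetes insipidus model) dosed orally in carboxymethyl cellulose. Voided urine collected and measured over 1 h periods and compared with vehicle-treated animals. At least six animals per group, data as means.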

[4] = molecular target: T1, Vasopressin V2 receptor; experiment: Agonist activity at human vasopressin V2 receptor expressed in HEK293 cells assessed as increase in intracellular cAMP level by CRE-luciferase reporter gene assay relative to arginine vasopressin; format: functional, cell-based; how it was run: as §1
[5] = tested on: Rattus norvegicus; experiment: Antidiuretic effect in Long-Evans Brattleboro rat model assessed as inhibition of urine production at 3 mg/kg, po after 2 hrs; format: functional, organism-based; set-up: dose 3 mg/kg; how it was run: as §2
[6] = molecular target: T2, Vasopressin V1b receptor (Homo sapiens) (UniProt P47901); experiment: Agonist activity at human vasopressin V1b receptor upto 10 uM by reporter gene assay; format: functional; how it was run: as §1
T2 sequence (whole entry): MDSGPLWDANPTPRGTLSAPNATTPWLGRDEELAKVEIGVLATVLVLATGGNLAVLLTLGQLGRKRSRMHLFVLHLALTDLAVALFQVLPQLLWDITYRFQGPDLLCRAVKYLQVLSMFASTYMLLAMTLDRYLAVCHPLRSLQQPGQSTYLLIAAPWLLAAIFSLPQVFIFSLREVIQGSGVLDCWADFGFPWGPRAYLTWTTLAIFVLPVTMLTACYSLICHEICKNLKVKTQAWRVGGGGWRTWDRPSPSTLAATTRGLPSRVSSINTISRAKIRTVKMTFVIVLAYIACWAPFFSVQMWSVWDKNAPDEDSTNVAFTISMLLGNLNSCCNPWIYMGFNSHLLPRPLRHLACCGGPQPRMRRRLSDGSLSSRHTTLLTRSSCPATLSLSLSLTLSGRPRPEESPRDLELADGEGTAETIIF

[7] = molecular target: Vasopressin V1a receptor (Homo sapiens) (UniProt P37288); experiment: Agonist activity at human vasopressin V1a receptor upto 10 uM by reporter gene assay; format: functional; how it was run: as §1
[8] = molecular target: T1, Vasopressin V2 receptor; experiment: Binding affinity to human vasopressin V2 receptor expressed in HEK293 cells by radioligand binding assay; format: cell-based
[9] = molecular target: T3, Oxytocin receptor (Homo sapiens, UniProt P30559); experiment: Binding affinity to oxytocin receptor
T3 sequence (P30559 whole entry): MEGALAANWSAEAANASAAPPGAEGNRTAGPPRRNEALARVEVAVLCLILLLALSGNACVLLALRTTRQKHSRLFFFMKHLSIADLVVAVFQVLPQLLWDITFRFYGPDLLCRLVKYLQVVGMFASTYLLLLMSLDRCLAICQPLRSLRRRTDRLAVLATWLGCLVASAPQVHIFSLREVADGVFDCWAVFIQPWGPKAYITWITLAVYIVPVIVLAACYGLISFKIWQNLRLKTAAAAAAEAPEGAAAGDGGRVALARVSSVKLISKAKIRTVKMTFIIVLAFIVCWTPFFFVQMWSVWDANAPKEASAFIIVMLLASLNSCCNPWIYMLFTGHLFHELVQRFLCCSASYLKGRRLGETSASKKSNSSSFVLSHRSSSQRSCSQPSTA

[10] = tested on: Rattus norvegicus; experiment: Antidiuretic effect in Long-Evans Brattleboro rat model assessed as inhibition of urine production at 1 mg/kg, po in methylcellulose after 5 hrs; format: functional, organism-based; set-up: dose 1 mg/kg
[11] = molecular target: Vasopressin V2 receptor (Rattus norvegicus) (UniProt Q00788); experiment: Agonist activity at rat vasopressin V2 receptor expressed in HEK293 cells assessed as increase in intracellular cAMP level by CRE-luciferase reporter gene assay relative to arginine vasopressin
[12] = tested on: Rattus norvegicus; experiment: Antidiuretic effect in Long-Evans Brattleboro rat model assessed as inhibition of urine production at 1 mg/kg, po after 1 to 2 hrs; format: functional, organism-based; set-up: dose 1 mg/kg; how it was run: as §2
[13] = Aqueous solubility of the compound; format: physicochemical; conditions: water (aqueous)

T1 sequence (P30518 whole entry): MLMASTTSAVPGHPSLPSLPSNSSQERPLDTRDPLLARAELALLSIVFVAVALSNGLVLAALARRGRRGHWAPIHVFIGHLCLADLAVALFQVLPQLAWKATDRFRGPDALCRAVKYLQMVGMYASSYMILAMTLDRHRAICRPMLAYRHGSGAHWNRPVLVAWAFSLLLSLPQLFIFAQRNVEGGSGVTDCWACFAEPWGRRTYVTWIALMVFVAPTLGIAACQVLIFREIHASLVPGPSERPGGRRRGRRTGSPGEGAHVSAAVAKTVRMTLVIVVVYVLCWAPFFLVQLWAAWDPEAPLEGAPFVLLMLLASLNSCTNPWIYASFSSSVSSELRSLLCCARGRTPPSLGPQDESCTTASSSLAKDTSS
Vasopressin V2 receptor (Rattus norvegicus, UniProt Q00788), sequence (Q00788 whole entry): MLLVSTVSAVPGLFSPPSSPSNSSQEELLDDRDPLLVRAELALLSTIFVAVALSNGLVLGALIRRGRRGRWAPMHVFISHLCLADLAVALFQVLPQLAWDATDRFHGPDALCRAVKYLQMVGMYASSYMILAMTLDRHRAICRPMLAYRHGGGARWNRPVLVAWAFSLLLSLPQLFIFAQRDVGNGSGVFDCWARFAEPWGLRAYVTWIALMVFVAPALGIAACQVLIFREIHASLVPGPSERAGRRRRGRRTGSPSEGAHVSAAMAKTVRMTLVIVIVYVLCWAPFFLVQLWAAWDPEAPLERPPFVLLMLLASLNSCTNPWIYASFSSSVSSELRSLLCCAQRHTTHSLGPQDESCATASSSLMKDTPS
Vasopressin V1a receptor (Homo sapiens), sequence (P37288 whole entry, looked up): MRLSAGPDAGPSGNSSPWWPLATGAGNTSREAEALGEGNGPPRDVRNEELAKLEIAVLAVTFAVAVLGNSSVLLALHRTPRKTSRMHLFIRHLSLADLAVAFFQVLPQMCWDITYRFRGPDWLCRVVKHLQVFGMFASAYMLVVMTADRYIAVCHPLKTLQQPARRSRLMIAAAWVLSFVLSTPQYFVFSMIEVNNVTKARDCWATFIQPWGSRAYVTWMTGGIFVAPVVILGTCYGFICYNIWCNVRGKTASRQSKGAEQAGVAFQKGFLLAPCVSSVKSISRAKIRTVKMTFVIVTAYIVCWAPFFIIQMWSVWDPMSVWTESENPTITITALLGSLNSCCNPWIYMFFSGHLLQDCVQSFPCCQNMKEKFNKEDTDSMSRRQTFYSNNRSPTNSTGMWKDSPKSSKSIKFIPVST
Vasopressin V2 receptor (Rattus norvegicus), sequence (Q00788 whole entry, looked up): as the sequence (Q00788 whole entry) above

Compound | EC50 [1] [µM] | further results
COC1(OC)C[C@@H](C(=O)N(C)C)N(C(=O)NCc2ccc(C(=O)N3CCCCc4ccccc43)cc2C)C1 | 0.02 | 
Cc1cc(C(=O)N2CCCCc3ccccc32)ccc1CNC(=O)NCC(N)=O | 0.21 | 
CCO[C@@H]1C[C@@H](C(=O)N(C)C)N(C(=O)NCc2ccc(C(=O)N3CCCCc4ccccc43)cc2C)C1 | 0.0043 | EC50 [2]: 0.015 µM; inhibition in vivo at 1 mg/kg [3]: 60%
Cc1cc(C(=O)N2CCCCc3ccccc32)ccc1CNC(=O)N1CCC[C@H]1C(=O)N(C)C [FEDOVAPAGON] | 0.024 | Efficacy [4]: 100%; Activity [5]: Active; EC50 [2]: 0.15 µM; inhibition in vivo at 1 mg/kg [3]: 81%; Activity [6]: inactive; Activity [7]: inactive; Ki [8]: 2 µM; Ki [9]: > 10 µM
O=C(NCc1ccc(C(=O)N2CCCCc3ccccc32)c(Cl)c1)Nc1c(F)cccc1F | 0.04 | 
Cc1cc(C(=O)N2CCc3ccccc3-c3ccccc32)ccc1CNC(=O)N1CCC[C@H]1C(=O)N(C)C | 0.084 | 
Cc1cc(C(=O)N2CCCCc3ccccc32)ccc1CNC(=O)NCC(=O)OC(C)(C)C | 0.12 | 
Cc1cc(C(=O)N2CCCCc3ccccc32)ccc1CNC(=O)N1C[C@H](OCc2ccccc2)C[C@H]1C(=O)N(C)C | 0.01 | 
Cc1cc(C(=O)N2CCCCc3ccccc32)ccc1CNC(=O)Nc1c(F)cccc1F | 0.0021 | Activity [10]: inactive; EC50 [2]: 0.013 µM; inhibition in vivo at 1 mg/kg [3]: 0%; Ki [8]: 0.2 µM; Ki [9]: > 10 µM
Cc1cc(C(=O)N2CCCC(O)c3ccccc32)ccc1CNC(=O)N1CCC[C@H]1C(=O)N(C)C (stereo partly specified) | 0.23 | 
O=C(NCc1ccc(C(=O)N2CCCCc3ccccc32)c(F)c1)Nc1c(F)cccc1F | 0.18 | 
Cc1cc(C(=O)N2CCCOc3ccccc32)ccc1CNC(=O)N1CCC[C@H]1C(=O)N(C)C | 1 | 
Cc1cc(C(=O)N2CCCCc3ccccc32)ccc1CNC(=O)N1CCC[C@H]1C(=O)OC(C)C | 0.95 | 
CCc1cc(C(=O)N2CCCCc3ccccc32)ccc1CNC(=O)Nc1c(F)cccc1F | 0.01 | 
COC(=O)[C@@H]1CCCN1C(=O)NCc1ccc(C(=O)N2CCCCc3ccccc32)cc1C | 0.1 | 
Cc1cc(C(=O)N2CCCC(F)(F)c3ccccc32)ccc1CNC(=O)N1CCC[C@H]1C(=O)N(C)C | 1.7 | 
COc1cc(CNC(=O)Nc2c(F)cccc2F)ccc1C(=O)N1CCCCc2ccccc21 | 0.11 | 
Cc1cc(C(=O)N2CCCCc3ccccc32)ccc1CNC(=O)N1CCC[C@@H]1C(=O)N(C)C | 0.38 | 
Cc1cc(C(=O)N2CCCCc3ccccc32)ccc1CNC(=O)N1CC(F)(F)C[C@H]1C(=O)N(C)C | 0.05 | 
Cc1cc(C(=O)N2CCCCc3ccccc32)ccc1CNC(=O)NCC(=O)NCc1ccccc1 | 0.27 | 
Cc1cc(C(=O)N2CCCCc3ccccc32)ccc1CNC(=O)NCC(=O)OC(C)C | 0.14 | 
Cc1cc(C(=O)N2CCCCc3ccccc32)ccc1CNC(=O)NCC(=O)OCc1ccccc1 | 0.73 | 
CCN(CC)C(=O)[C@@H]1CCCN1C(=O)NCc1ccc(C(=O)N2CCCCc3ccccc32)cc1C | 0.35 | 

Compound | EC50 [1] [µM] | further results
Cc1cc(C(=O)N2CCCCc3ccccc32)ccc1CNC(=O)Nc1ccccc1 | 0.13 | 
Cc1cc(C(=O)N2CCCCc3ccccc32)ccc1CNC(=O)NCC(=O)O | 0.18 | 
Cc1cc(C(=O)N2CCCCc3ccccc32)ccc1CNC(=O)NCC(=O)N1CCCC1 | 0.1 | 
Cc1cc(C(=O)N2CCCCc3ccccc32)ccc1CNC(=O)N1CCC[C@H]1C(=S)N(C)C | 0.0032 | 
Cc1cc(C(=O)N2CCCCc3ccccc32)ccc1CNC(=O)NCC(=O)N1CCCCC1 | 0.15 | 
Cc1cc(C(=O)N2CCCCc3ccccc32)ccc1CNC(=O)N1CC(=O)C[C@H]1C(=O)N(C)C | 0.027 | 
CO[C@@H]1C[C@@H](C(=O)N(C)C)N(C(=O)NCc2ccc(C(=O)N3CCCCc4ccccc43)cc2C)C1 | 0.0047 | EC50 [2]: 0.065 µM; inhibition in vivo at 1 mg/kg [3]: 84%
Cc1cc(C(=O)N2CCc3cccn3-c3ccccc32)ccc1CNC(=O)N1CCC[C@H]1C(=O)N(C)C | 0.14 | 
Cc1cc(C(=O)N2CCCCc3ccccc32)ccc1CNC(=O)N1CCC[C@H]1C(=O)OC(C)(C)C | 0.39 | 
CCOC(=O)CNC(=O)NCc1ccc(C(=O)N2CCCCc3ccccc32)cc1C | 0.14 | 
Cc1cc(C(=O)N2Cc3cccn3Cc3ccccc32)ccc1CNC(=O)N1CCC[C@H]1C(=O)N(C)C | 0.12 | 
O=C(NCc1ccc(C(=O)N2CCCCc3ccccc32)cc1)Nc1c(F)cccc1F | 0.047 | Activity [11]: 30%; Ki [9]: > 10 µM
Cc1cc(C(=O)N2CCCCc3ccccc32)ccc1CNC(=O)Nc1ccccc1F | 0.03 | 
COC(=O)CNC(=O)NCc1ccc(C(=O)N2CCCCc3ccccc32)cc1C | 0.037 | 
Cc1cc(C(=O)N2CCCCc3ccccc32)ccc1CNC(=O)N1C[C@H](OC(C)(C)C)C[C@H]1C(=O)N(C)C | 0.046 | 
Cc1cc(C(=O)N2CCCCc3ccccc32)ccc1CNC(=O)NCC(=O)N(C)C | 0.058 | EC50 [2]: 0.05 µM; inhibition in vivo at 1 mg/kg [3]: 82%; Activity [12]: Active; solubility [13]: 177 µg/mL (≈ 419 µM)
Cc1cc(C(=O)N2CCCC(C)c3ccccc32)ccc1CNC(=O)N1CCC[C@H]1C(=O)N(C)C (stereo partly specified) | 0.22 | 
Cc1ccn(-c2ccc(C(=O)N3Cc4cccn4Cc4ccccc43)c(Cl)c2)n1 | < 0.001 | 
Cc1cc(C(=O)N2CCCCc3ccccc32)ccc1CNC(=O)Nc1ccc[nH]c1=O | 0.14 | 
Cc1cc(C(=O)N2CCCCc3ccccc32)ccc1CNC(=O)N1C[C@H](O)C[C@H]1C(=O)N(C)C | 0.0023 | EC50 [2]: 0.041 µM; inhibition in vivo at 1 mg/kg [3]: 68%
Cc1cc(C(=O)N2CCCCc3ccccc32)cc(C)c1CNC(=O)Nc1c(F)cccc1F | 0.082 | 
Cc1cc(C(=O)N2CCCCc3ccccc32)ccc1CNC(=O)N1CCC[C@H]1C(=O)O | 0.68 | 
Cc1cc(C(=O)N2CCCCc3ccccc32)ccc1CNC(=O)NCC(=O)Oc1ccccc1 | 0.82 | 
